MT1-MMP act inh: MT1-MMP (human) activation inhibition; P50281; HT1080 RFP-PRO-GFP cells, GFP/RFP ratio fluorescence, overnight; percent of plate control window, DMSO zero; GFP/RFP ratio change, % at 20 µM; 0.061% of 360,000 active;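 active = GFP/RFP ratio change of at least 30% with cell ATP level not reduced by more than half and red fluorescence within 50% of control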
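Test system: HT1080 cells expressing an RFP-PRO-GFP fluorescent reporter construct / Compound dosing: single-point 20 µM compound, 1% DMSO / Schedule: cells overnight before dosing, compound overnight, 37 °C, 5% CO2 / Evaluation: GFP/RFP fluorescence ratio / Control set: DMSO and RFP-L50D-GFP cell wells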
TAG inh: reduces triacylglycerol accumulation in H9c2 cells; inhibition, % at 12.5 µM; Nile Red lipid (TAG) fluorescence; cells loaded with 200 µM oleic acid; 0.66% of 230,000 active;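 active = pattern-corrected inhibition of lipid staining of at least 50% with the nuclear-stain viability signal not falling by more than 50%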;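 note: 0% = DMSO wells and 100% = triacsin C control wells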
sPLA2-III inh: Blocks human group III sPLA2 activity | inhibition, % at 12.2 µM | 0.56% of 370,000 active | QFRET BODIPY PC-A2 liposome hydrolysis, fluorescence;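 active = inhibition above mean plus 3 SD of compounds lying within the high and low control bounds, cut at about 19% in these data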;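 note: 0% = median of test compound wells and 100% = no enzyme DMSO wells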
Target sequence (Q9NZ20 whole entry, looked up): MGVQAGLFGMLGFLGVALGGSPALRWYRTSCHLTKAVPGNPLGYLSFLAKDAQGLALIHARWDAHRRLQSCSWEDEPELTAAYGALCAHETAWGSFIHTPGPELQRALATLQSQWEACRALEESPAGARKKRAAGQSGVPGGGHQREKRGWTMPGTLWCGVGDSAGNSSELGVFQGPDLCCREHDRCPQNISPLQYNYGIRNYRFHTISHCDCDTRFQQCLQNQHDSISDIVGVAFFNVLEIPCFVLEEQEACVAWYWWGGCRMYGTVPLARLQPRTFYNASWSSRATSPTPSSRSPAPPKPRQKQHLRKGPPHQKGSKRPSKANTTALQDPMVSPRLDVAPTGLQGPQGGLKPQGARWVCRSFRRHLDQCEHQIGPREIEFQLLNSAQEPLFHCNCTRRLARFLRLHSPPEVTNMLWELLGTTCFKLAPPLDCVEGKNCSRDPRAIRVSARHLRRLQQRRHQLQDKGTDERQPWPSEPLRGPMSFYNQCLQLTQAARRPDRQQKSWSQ
Efflux pump mplx: blocks antifungal efflux pumps in multiplex yeast assay | S. cerevisiae Candida pump triplex, Nile Red efflux | inhibition, % at 10 µM | 0.44% of 330,000 active | AID 485275;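 active = plate passing quality check with inhibition over a set limit, or well fluorescence over plate mean plus 4 SD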;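 note: Nile Red retained in pooled yeast measured as flow cytometry median fluorescence; 0% = buffer negative control and 100% = Enniatin B positive control; higher means more Nile Red kept so more efflux inhibition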
Cmpd fluor yeast: flagged as fluorescent in efflux inhibitor counter-screen; 4% of 1,700 active; AID 588517; S. cerevisiae AD/pABC3, compound fluorescence, flow cytometry; shares compounds with Efflux pump mplx; fluorescence ratio to DMSO, % at 10 µM;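 active = fluorescence ratio to DMSO above its plate's cutoff, the plate mean ratio plus 5 SD, cut at about 210% in these data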;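 note: unstained yeast with no Nile Red so the signal is compound autofluorescence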
Mdr1 pump inh: Candida Mdr1 efflux pump inhibition. 1% of 1,700 active. AID 588518. S. cerevisiae AD/CaMDR1, Nile Red efflux, flow cytometry. shares compounds with Efflux pump mplx. inhibition, % at 10 µM; in the data active = inhibition above about 26%;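 note: 0% = DMSO vehicle and 100% = reference inhibitor; higher means more Nile Red retained so more efflux inhibition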
Cdr2 pump inh: inhibitors of Candida albicans Cdr2 efflux pump; shares compounds with Efflux pump mplx; S. cerevisiae AD/CaCDR2, Nile Red retention, flow cytometry; Nile Red retention ratio vs DMSO, % at 10 µM; 4% of 1,700 active; in the data active = Nile Red retention ratio vs DMSO above about 190%;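 note: higher ratio means more blocking of Cdr2 efflux of the dye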
CaCdr1 efflux inh: blocks the Candida albicans Cdr1 efflux pump in yeast | shares compounds with Efflux pump mplx | S. cerevisiae AD/CaCDR1, Nile Red efflux, flow cytometry | inhibition, % at 10 µM | 1% of 1,700 active;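 active = inhibition above the screen-wide mean plus twice its standard deviation, cut at about 32% in these data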
The depositor's hits bear a star; · = not tested or not shown. Only some compounds are listed: those with a hit (about 1.3% of all), similar ones and a draw of the others.

SMILES | MT1-MMP act inh | TAG inh | sPLA2-III inh | Efflux pump mplx | Cmpd fluor yeast | Mdr1 pump inh | Cdr2 pump inh | CaCdr1 efflux inh
CCOCCCn1c(SC(C)C(=O)NCC2CCCO2)nc2sc(C)c(C)c2c1=O (configuration not stated) | -1 | -4 | 0 | 0 | · | · | · | ·
O=C(Oc1c(-c2ccccc2)c(=O)n2c3c(cccc13)CC2)c1cccc([N+](=O)[O-])c1 | 0 | -1 | 0 | 0.6* | 102 | 0 | 101 | 0
CC(=O)c1cccc(NC(=O)c2cnn3c(C)cc(C)nc23)c1 | · | · | 11 | · | · | · | · | ·
N#Cc1ncc(-c2ccc3c(c2)OCCOCCOCCOCCO3)nc1C#N | -2 | · | 2 | 9.6* | 89 | 0 | 112 | 0
O=C(CC1CCCC1)N1CC[C@H]2[C@H](CCCN2Cc2ccc(F)cc2)C1 | · | · | 1 | · | · | · | · | ·
O=C(Nc1cc(C(F)(F)F)cc(C(F)(F)F)c1)[C@H]1O[C@@H](n2ccc(=O)[nH]c2=O)[C@H](O)[C@@H]1O | -7 | · | -6 | · | · | · | · | ·
O=C(N/N=C/C1CC2C=CC1C2)c1ccccc1O (configuration not stated) | -1 | 12 | -2 | 0 | · | · | · | ·
CCCCC(CC)Cn1c(O)c(/C=C2\C=NN=C2c2ccccc2)sc1=S (configuration not stated) | -2 | · | 16 | 8.3* | 102 | 0 | 127 | 0
Cc1[nH]c(=O)[nH]c(=O)c1CCSSCCc1c(C)[nH]c(=O)[nH]c1=O | · | · | 12 | · | · | · | · | ·
Oc1ccccc1CC=NC1CCCCC1 | 2 | 3 | -4 | · | · | · | · | ·
O=C(C1CCC1)N1CCc2cc(S(=O)(=O)NCc3ccccn3)ccc21 | -2 | · | 0 | 0.7* | 109 | 0 | 102 | 0
Cc1ccc(C(=O)OCC(=O)NCC2COc3ccccc3O2)cc1 (configuration not stated) | 2 | -4 | -9 | 0.9* | 119 | 1 | 114 | 0
COc1cc(C(=O)N2CC(=O)Nc3ccccc32)cc(OC)c1OC | -8 | 25 | 0 | · | · | · | · | ·
CCN(CC)CCCN(C(=O)c1ccc(Br)cc1)c1nc(-c2ccc(OC)cc2)cs1 | -8 | 40 | -5 | 0 | · | · | · | ·
CN1CCN(c2ccc(C(=O)c3ccc(Br)cc3)cc2[N+](=O)[O-])CC1 | -3 | -17 | -4 | 33* | 104 | 0 | 92 | 0
CC1(Cc2ccccc2Cl)C(=O)Nc2c(Cl)ccc(Cl)c21 (configuration not stated) | -7 | 0 | -9 | · | · | · | · | ·
O=C(O)c1ccc(-c2ccc(/C=c3/sc4nc5ccccc5n4c3=O)o2)cc1Cl | -41 | · | 0 | 0.8* | 103 | 0 | 148 | 0
Cc1ccc2c(nc3s/c(=C\c4ccc(-c5ccccc5C(=O)O)o4)c(=O)n32)c1C | -64 | · | 2 | 0.7* | 102 | 0 | 121 | 0
COc1ccc(C(=O)N2CCN(c3ccccc3)CC2)cc1S(=O)(=O)N1CCCC1 | 3 | · | 0 | 6.2* | 109 | 0 | 110 | 0
CCn1c(SCC(=O)NNC(=S)Nc2ccccc2)nnc1-c1ccc(Cl)cc1 | 7 | · | 17 | 0 | · | · | · | ·
CCN(CC)C(=O)CSc1nnc(-c2ccncc2)n1N | 2 | · | -2 | 5.9* | 109 | 0 | 98 | 1
Cc1cc2nc(-c3ccc(=O)[nH]c3)n(C)c2cc1C | 5 | · | -9 | 0 | · | · | · | ·
COP(=O)(OC)c1ccc(NCc2cc(O)ccc2O)cc1 | -24 | -4 | -1 | · | · | · | · | ·
C[C@@H]1CC[C@]2(C(=O)O)CC[C@]3(C)C(=CCC4[C@]56CC[C@@](O)(OC5)C(C)(C)C6CC[C@]43C)C2[C@H]1C (some centres not stated) | 6 | · | · | 1.4* | 104 | 0 | 204* | 0
COC(=O)c1ccc(CCc2cc(O)ccc2O)cc1 | 5 | 69 | · | · | · | · | · | ·
Oc1c(Br)cc(Br)cc1/C=N/c1nc2c(s1)CCCC2 | 0 | -4 | · | 0.4* | 78 | 0 | 100 | 0
COC(=O)c1ccccc1NS(=O)(=O)c1ccc(Cl)nc1 | 6 | -9 | 11 | 0 | · | · | · | ·
Cc1ccc(/C=c2\sc3nc(-c4cccs4)nn3c2=O)o1 | -7 | · | -44 | 0.5* | 110 | 0 | 89 | 0
